Data reported in ChEMBL document CHEMBL5550188, “Detection of a Mitochondrial Fragmentation and Integrated Stress Response Using the Cell Painting Assay” (2024).
Active and inactive are the calls of the source. The rule behind the calls is not given here.

Tests used:
U2OS [1] = experiment: Induction of mitochondrial fragmentation in human U2OS cells assessed as puncta-like staining at 2 uM incubated for 20 hrs by Mito Tracker Deep Red dye based CPA assay; assay type: functional, cell-based
In short: (§1)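 Cell Painting: U-2OS were seeded at 1600 cells/well, then dosed 4 h later for 20 h at 37 °C against a matched-% DMSO control. Live cells were stained 30 min with 100 nM MitoTracker Deep Red, then fixed in 3.7% formaldehyde and permeabilized with 0.1% Triton X-100. They were co-stained with phalloidin, concanavalin A, Hoechst, WGA and SYTO 14. Imaging was high-content, run as triplicate plates; features are Z-scores versus DMSO median/MAD.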

U2OS [2] = experiment: Induction of mitochondrial network fragmentation in human U2OS cells at 2 uM incubated for 24 hrs by CellLight Mitochondria-GFP assay; assay type: functional, cell-based
In short: (§2)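 U-2OS were transduced with CellLight Mitochondria-GFP BacMam 2.0 one day before treatment. 3000 cells/well were seeded in chamber slides. After compound addition, live cells were imaged by confocal microscopy (488/555 nm) continuously over 24 h at 37 °C, 5% CO₂.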

U2OS [3] = experiment: Inhibition of cell confluence in human U2OS cells at 2 uM measured after 48 hrs by PI/caspase-3/7 Green dye based analysis; assay type: functional
In short: (§3)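 U-2OS at 5000/well were incubated overnight, then given medium with compound or DMSO plus propidium iodide and CellEvent Caspase-3/7 Green. Cells were imaged hourly for 48 h by live-cell imaging. Phase confluence gave growth; red and green object confluence gave PI-positive cells and caspase-3/7 activity.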

U2OS [4] = experiment: Inhibition of cell confluence in human U2OS cells at 10 uM measured after 48 hrs by PI/caspase-3/7 Green dye based analysis; assay type: functional; in short: as §3
U2OS [5] = experiment: Effect on mitochondrial respiration in human U2OS cells assessed as suppression of OCR level measured after 24 hrs by Seahorse analysis; assay type: functional, cell-based
In short: (§4)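 Seahorse XFp Mito Stress Test on U-2OS, 2 × 10⁵ cells per well, seeded overnight. Assay medium was pH 7.4 DMEM with 2 mM GlutaMAX, 1 mM pyruvate and 25 mM glucose. For acute runs, compound was injected after 5 baseline reads, then 10 reads. Otherwise cells were pretreated 24 h. Then oligomycin A, FCCP and rotenone/antimycin A were added. OCR/ECAR were background-subtracted and normalized to the last baseline (100%). Mean ± SD, n = 3.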

U2OS [6] = experiment: Effect on mitochondrial respiration in human U2OS cells assessed as suppression of OCR level at 10 uM measured after 24 hrs by Seahorse analysis relative to control; assay type: functional; in short: as §4
U2OS [7] = experiment: Effect on mitochondrial respiration in human U2OS cells assessed as suppression of OCR level at 2 to 10 uM of acute treatment by Seahorse analysis; assay type: functional, cell-based; conditions: dose 2-10 µM; in short: as §4
U2OS [8] = experiment: Effect on glycolysis in human U2OS cells assessed as increase in ECAR level at 2 to 10 uM of acute treatment by Seahorse analysis; assay type: functional, cell-based; conditions: dose 2-10 µM; in short: as §4
U2OS [9] = experiment: Effect on glycolysis in human U2OS cells assessed as increase in ECAR level at highest concentration measured after 24 hrs by Seahorse analysis; assay type: functional, cell-based; in short: as §4
U2OS [10] = experiment: Effect on mitochondrial membrane potential in human U2OS cells at 2 uM incubated for 24 hrs by TRME staining based analysis; assay type: functional, cell-based
In short: (§5)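 U-2OS (5 × 10³/well) were treated 24 h, then given 20 μM FCCP or 0.5% DMSO controls for 10 min. Cells were stained 30 min at 37 °C with 1 μM TMRE plus Hoechst-33342 in complete DMEM, washed, and imaged live in 0.2% BSA/PBS at 10× (TMRE ex/em 549/575 nm).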

U2OS [11] = experiment: Induction of oxidative stress in human U2OS cells assessed as increase in mitochondrial superoxide level at 2 uM incubated for 1 hr by MitoSox Red staining based analysis; assay type: functional, cell-based
In short: (§6)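 U-2OS at 15,000/well were preloaded 30 min with 5 μM MitoSOX Red plus Hoechst in plain DMEM. They were then treated 60 min in complete DMEM, fixed in 0.5% paraformaldehyde, and imaged at 10×. Integrated MitoSOX intensity per cell was normalized to DMSO (0%) and 10 μM CDNB (100%). Mean ± SD, n = 3.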

U2OS [12] = experiment: Effect on HIF1 signaling in human U2OS cells at 2 uM incubated for 24 hrs by pathway over-representation analysis; assay type: functional, cell-based
In short: (§7)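 U-2OS seeded at 1 × 10⁶ cells in T75 flasks, treated next day for 24 h at 37 °C versus DMSO. Cells were lysed by freeze–thaw, reduced with TCEP at 55 °C, alkylated with iodoacetamide, acetone-precipitated and trypsin-digested. Peptides were TMT-labelled, split into 10 fractions by high-pH C18, then run on nanoHPLC-MS/MS (orbitrap). Biological triplicates, with pathway over-representation analysis.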

HEK-293T [13] = experiment: Upregulation of HIF1 level in HEK293T cells transfected with HIF1/luc at 2 uM incubated for 24 hrs by Renilla luciferase base assay; assay type: functional, cell-based; conditions: Homo sapiens
In short: (§8)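 HEK293T were co-transfected (Lipofectamine 2000) with a PGK1-HRE-driven destabilized firefly luciferase reporter and constitutive TK-Renilla. Cells were seeded at 2.5 × 10⁴/well, then treated 24 h the next day, with 100 μM CoCl₂ and 10 μM ML228 as controls. Dual-Glo readout: firefly was normalized to Renilla and expressed as fold induction over DMSO.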

U2OS [14] = experiment: Effect on oxidative phosphorylation in human U2OS cells at 2 uM incubated for 24 hrs by pathway over-representation analysis; assay type: functional, cell-based; in short: as §7
U2OS [15] = experiment: Effect on mitochondrial dysfunction in human U2OS cells at 2 uM incubated for 24 hrs by pathway over-representation analysis; assay type: functional, cell-based; in short: as §7
U2OS [16] = experiment: Induction of integrated stress response in human U2OS cells assessed as increase ATF4 mRNA level at 2 uM incubated for 24 hrs by RT-qPCR analysis; assay type: functional, cell-based
In short: (§9)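 U-2OS at 1 × 10⁵/well in 6-well plates were grown 24 h to ~80% confluence, then treated 24 h versus DMSO. Total RNA (DNase-treated) was reverse-transcribed and ATF4 measured by SYBR Green qPCR. Expression was calculated by ΔΔCt against GAPDH, with DMSO set to 100%. Mean ± SD, n = 3.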

U2OS [17] = experiment: Induction of integrated stress response in human U2OS cells assessed as increase ATF4 level at 2 uM incubated for 24 hrs by Western blot analysis; assay type: functional, cell-based
In short: (§10)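 U-2OS grown to 80% confluence in 6-well plates were treated 24 h at 37 °C versus DMSO. ATF4 was detected by immunoblotting, with vinculin as reference protein.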

U2OS [18] = experiment: Effect on mitochondrial morphology in human U2OS cells at high concentration incubated for 20 hrs by Mito Tracker Deep Red dye based CPA assay; assay type: functional, cell-based; in short: as §1
U2OS [19] = experiment: Induction of mitochondrial fragmentation in human U2OS cells assessed as puncta-like staining at 30 to 50 uM incubated for 20 hrs by Mito Tracker Deep Red dye based CPA assay; assay type: functional, cell-based; conditions: dose 30-50 µM; in short: as §1
U2OS [20] = experiment: Induction of mitochondrial network fragmentation in human U2OS cells incubated for […] by CellLight Mitochondria-GFP assay; assay type: functional, cell-based; conditions: dose 30.0 µM; in short: as §2
U2OS [21] = experiment: Inhibition of cell confluence in human U2OS cells at 10 to 50 uM measured after 48 hrs by PI/caspase-3/7 Green dye based analysis; assay type: functional; conditions: dose 10-50 µM; in short: as §3
U2OS [22] = experiment: Effect on mitochondrial respiration in human U2OS cells assessed as suppression of OCR level at 30 uM measured after 24 hrs by Seahorse analysis relative to control; assay type: functional; in short: as §4
U2OS [23] = experiment: Effect on mitochondrial respiration in human U2OS cells assessed as suppression of OCR level at 10 to 30 uM of acute treatment by Seahorse analysis; assay type: functional, cell-based; conditions: dose 10-30 µM; in short: as §4
U2OS [24] = experiment: Effect on glycolysis in human U2OS cells assessed as increase in ECAR level at 10 to 30 uM of acute treatment by Seahorse analysis; assay type: functional, cell-based; conditions: dose 10-30 µM; in short: as §4
U2OS [25] = experiment: Effect on mitochondrial membrane potential in human U2OS cells at 30 uM incubated for 24 hrs by TRME staining based analysis; assay type: functional, cell-based; in short: as §5
U2OS [26] = experiment: Induction of oxidative stress in human U2OS cells assessed as increase in mitochondrial superoxide level at 30 uM incubated for 1 hr by MitoSox Red staining based analysis; assay type: functional, cell-based; in short: as §6
U2OS [27] = experiment: Effect on glucose metabolism in human U2OS cells at 30 uM incubated for 24 hrs by pathway over-representation analysis; assay type: functional, cell-based; in short: as §7
U2OS [28] = experiment: Effect on glycolysis in human U2OS cells at 30 uM incubated for 24 hrs by pathway over-representation analysis; assay type: functional, cell-based; in short: as §7
U2OS [29] = experiment: Effect on oxidative phosphorylation in human U2OS cells at 30 uM incubated for 24 hrs by pathway over-representation analysis; assay type: functional, cell-based; in short: as §7
U2OS [30] = experiment: Effect on mitochondrial dysfunction in human U2OS cells at 30 uM incubated for 24 hrs by pathway over-representation analysis; assay type: functional, cell-based; in short: as §7
U2OS [31] = experiment: Effect on HIF1 signaling in human U2OS cells at 30 uM incubated for 24 hrs by pathway over-representation analysis; assay type: functional, cell-based; in short: as §7
U2OS [32] = experiment: Upregulation of EGLN1 expression in human U2OS cells at 10 to 30 uM incubated for 24 hrs by proteome profiling based analysis; assay type: functional, cell-based; conditions: dose 10-30 µM; in short: as §7
U2OS [33] = experiment: Upregulation of HK2 expression in human U2OS cells at 10 to 30 uM incubated for 24 hrs by proteome profiling based analysis; assay type: functional, cell-based; conditions: dose 10-30 µM; in short: as §7
U2OS [34] = experiment: Upregulation of HMOX1 expression in human U2OS cells at 30 uM incubated for 24 hrs by proteome profiling based analysis; assay type: functional, cell-based; in short: as §7
U2OS [35] = experiment: Upregulation of SLC2A1 expression in human U2OS cells at 10 to 30 uM incubated for 24 hrs by proteome profiling based analysis; assay type: functional, cell-based; conditions: dose 10-30 µM; in short: as §7
HEK-293T [36] = experiment: Upregulation of HIF1 level in HEK293T cells transfected with HIF1/luc at 30 uM incubated for 24 hrs by Renilla luciferase base assay; assay type: functional, cell-based; conditions: Homo sapiens; in short: as §8
U2OS [37] = experiment: Effect on EIF2 level in human U2OS cells at 30 uM incubated for 24 hrs by proteome profiling based analysis; assay type: functional, cell-based; in short: as §7
U2OS [38] = experiment: Downregulation of MRPs level in human U2OS cells at 30 uM incubated for 24 hrs by proteome profiling based analysis; assay type: functional, cell-based; in short: as §7
U2OS [39] = experiment: Downregulation of […] level in human U2OS cells at 10 to 30 uM incubated for 24 hrs by proteome profiling based analysis; assay type: functional, cell-based; conditions: dose 10-30 µM; in short: as §7
U2OS [40] = experiment: Induction of integrated stress response in human U2OS cells assessed as increase ATF4 mRNA level at 30 uM incubated for 24 hrs by RT-qPCR analysis; assay type: functional, cell-based; in short: as §9
U2OS [41] = experiment: Induction of integrated stress response in human U2OS cells assessed as increase ATF4 level at 30 uM incubated for 24 hrs by Western blot analysis; assay type: functional, cell-based; in short: as §10

## CCOC(=O)CCNc1cc(N2CCc3ccccc3CC2)nc(-c2ccccn2)n1
U2OS [1]
  Activity: Active
U2OS [2]
  Activity: Active
U2OS [3]
  inhibition: inactive
U2OS [4]
  inhibition: Active
U2OS [5]
  Activity: Dose-Dependent Effect
U2OS [6]
  Activity: ~100%
U2OS [7]
  Activity: inactive
U2OS [8]
  Activity: inactive
U2OS [9]
  Activity: Active
U2OS [10]
  Activity: inactive
U2OS [11]
  Activity: Active
U2OS [12]
  Activity: inactive
HEK-293T [13]
  Activity: Active
U2OS [14]
  Activity: Active
U2OS [15]
  Activity: Active
U2OS [16]
  Activity: Active
U2OS [17]
  Activity: Active

## Cc1cc(C2CCCCC2)n(O)c(=O)c1 [CICLOPIROX]
U2OS [18]
  Activity: Active
U2OS [19]
  Activity: Active
U2OS [20]
  Activity: Dose-Dependent Effect
U2OS [21]
  inhibition: inactive
U2OS [5]
  Activity: Dose-Dependent Effect
U2OS [22]
  Activity: ~100%
U2OS [23]
  Activity: inactive
U2OS [24]
  Activity: inactive
U2OS [9]
  Activity: Active
U2OS [25]
  Activity: inactive
U2OS [26]
  Activity: Active
U2OS [27]
  Activity: Active
U2OS [28]
  Activity: Active
U2OS [29]
  Activity: Active
U2OS [30]
  Activity: Active
U2OS [31]
  Activity: Active
U2OS [32]
  Activity: Active
U2OS [33]
  Activity: Active
U2OS [34]
  Activity: Active
U2OS [35]
  Activity: Active
HEK-293T [36]
  Activity: Active
U2OS [37]
  Activity: Active
U2OS [38]
  Activity: Active
U2OS [39]
  Activity: Active
U2OS [40]
  Activity: Active
U2OS [41]
  Activity: Active
